# Experiments:
# [1] = tested on: CEM-4; test: Concentration required to reduce the viability of uninfected CEM-4 cells by 50%; type: functional; details: Homo sapiens
# In short: (§1)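 Cytotoxicity in uninfected CEM-4 or MT-4 cells, measured as inhibition of cell growth. The value is the concentration that lowers viability by 50%.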
# [2] = tested on: CEM-4; test: Inhibitory concentration required to inhibit HIV-induced cytopathicity in CEM-4 cells by 50%; type: functional, cell-based; details: Homo sapiens
# In short: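 CEM-4 cells infected with HIV-1 (strain HTLV-III_B/LAI). The end point is 50% inhibition of HIV-induced cytopathicity.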
# [3] = tested on: E6SM; test: Concentration required to cause a microscopically detectable alteration of normal E6SM cell morphology; type: functional, cell-based; details: Homo sapiens, read-out: IC50
# In short: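 Minimum cytotoxic concentration, read microscopically as the level that causes a detectable alteration of normal cell morphology.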
# [4] = tested on: E6SM; test: Concentration required to reduce herpes simplex virus-1TK( B2006) inducted cytopathicity by 50% (E6SM cells); type: functional, cell-based; details: Homo sapiens
# In short: (§2)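 Virus was added in the presence of compound, and the cells were incubated until cytopathic effect was scored. The value is the concentration that reduces virus-induced CPE by 50%.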
# [5] = tested on: E6SM; test: Concentration required to reduce herpes simplex virus-1TK (F) inducted cytopathicity by 50% (E6SM cells); type: functional, cell-based; details: Homo sapiens; in short: as §2
# [6] = tested on: E6SM; test: Concentration required to reduce herpes simplex virus-1TK (KOS) inducted cytopathicity by 50% (E6SM cells); type: functional, cell-based; details: Homo sapiens; in short: as §2
# [7] = tested on: E6SM; test: Concentration required to reduce herpes simplex virus-1TK (McIntyre) inducted cytopathicity by 50% (E6SM cells); type: functional, cell-based; details: Homo sapiens; in short: as §2
# [8] = tested on: E6SM; test: Concentration required to reduce herpes simplex virus-1TK (VMW1837) inducted cytopathicity by 50% (E6SM cells); type: functional, cell-based; details: Homo sapiens; in short: as §2
# [9] = tested on: E6SM; test: Concentration required to reduce herpes simplex virus-2(196) inducted cytopathicity by 50% (E6SM cells); type: functional, cell-based; details: Homo sapiens; in short: as §2
# [10] = tested on: E6SM; test: Concentration required to reduce herpes simplex virus-2(G) inducted cytopathicity by 50% (E6SM cells); type: functional, cell-based; details: Homo sapiens; in short: as §2
# [11] = tested on: Vaccinia virus; test: Concentration required to reduce vaccinia virus-inducted cytopathicity by 50% (E6SM cells); type: functional, organism-based, Orthopoxvirus vaccinia
# [12] = tested on: Human immunodeficiency virus 1; test: Concentration required to inhibit by 50% human immunodeficiency virus-1 induced syncytium formation upon coculturing persistently HIV-infected HUT-78 cells with MOLT-4 cells; type: functional, organism-based; details: Human immunodeficiency virus 1, MOLT-4
# In short: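 MOLT-4 (clone 8) cells at 1 × 10^6 cells/mL, cocultured with an equal number of persistently infected HUT-78/HIV-1 or HUT-78/HIV-2 cells across a range of compound concentrations. Giant cells were counted under the microscope after 24 h of cocultivation. The value is the concentration giving 50% inhibition of syncytium formation.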
# [13] = tested on: HEL; test: Concentration required to inhibit HEL cell growth by 50%; type: functional, cell-based; details: Homo sapiens
# [14] = tested on: HEL; test: Concentration required to reduce human cytomegalo virus(AD-169) inducted cytopathicity by 50% (HEL cells); type: functional, cell-based; in short: as §2
# [15] = tested on: HEL; test: Concentration required to reduce human cytomegalo virus(Davis) inducted cytopathicity by 50% (HEL cells); type: functional, cell-based; in short: as §2
# [16] = tested on: HeLa; test: Concentration required to reduce Coxsackie virus-inducted cytopathicity by 50% (HeLa cells); type: functional, cell-based; details: Homo sapiens
# [17] = tested on: HeLa; test: Concentration required to reduce polio-1 virus-inducted cytopathicity by 50% (HeLa cells); type: functional, cell-based; details: Homo sapiens
# [18] = tested on: HeLa; test: Concentration required to reduce vesicular stomatitis virus-inducted cytopathicity by 50% (HeLa cells); type: functional, cell-based; details: Homo sapiens
# [19] = tested on: MT4; test: Concentration required to reduce the viability of uninfected MT-4 cells by 50%; type: functional; details: Homo sapiens; in short: as §1
# [20] = tested on: MT4; test: Concentration required to inhibit human immunodeficiency virus-2 induced cytopathicity in MT-4 cells by 50%; type: functional, cell-based
# In short: (§3)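 MT-4 cells infected with HIV-1 (strain HTLV-III_B/LAI) or HIV-2 (strain LAV_ROD). The end point is 50% inhibition of virus-induced cytopathicity.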
# [21] = tested on: Vero; test: Concentration required to cause a microscopically detectable alteration of normal Vero cell morphology; type: functional, cell-based; details: Chlorocebus sabaeus
# [22] = tested on: Vero; test: Concentration required to reduce Coxsackie virus-inducted cytopathicity by 50% (Vero cells); type: functional, cell-based; details: Chlorocebus sabaeus
# [23] = tested on: Vero; test: Concentration required to reduce Junin virus-inducted cytopathicity by 50% (Vero cells); type: functional, cell-based; details: Chlorocebus sabaeus
# [24] = tested on: Vero; test: Concentration required to reduce forest virus-inducted cytopathicity by 50% (Vero cells); type: functional, cell-based; details: Chlorocebus sabaeus
# [25] = tested on: Vero; test: Concentration required to reduce Tacaribe virus-inducted cytopathicity by 50% (Vero cells); type: functional, cell-based; details: Chlorocebus sabaeus
# [26] = tested on: Vero; test: Concentration required to reduce parainfluenza-3 virus-inducted cytopathicity by 50% (Vero cells); type: functional, cell-based; details: Chlorocebus sabaeus
# [27] = tested on: Vero; test: Concentration required to reduce reovirus-1 inducted cytopathicity by 50% (Vero cells); type: functional, cell-based; details: Chlorocebus sabaeus
# [28] = tested on: Vero; test: Concentration required to reduce sindbis virus-inducted cytopathicity by 50% (Vero cells); type: functional, cell-based; details: Chlorocebus sabaeus
# [29] = tested on: MT4; test: Concentration required to inhibit human immunodeficiency virus-1 induced cytopathicity in MT-4 cells by 50%; type: functional, cell-based; in short: as §3
# [30] = tested on: E6SM; test: Concentration required to reduce herpes simplex virus-2(Lyons) inducted cytopathicity by 50% (E6SM cells); type: functional, cell-based; details: Homo sapiens; in short: as §2
# [31] = tested on: HeLa; test: Concentration required to cause a microscopically detectable alteration of normal Hela cell morphology; type: functional, cell-based; details: Homo sapiens
# [32] = tested on: Human immunodeficiency virus 2; test: Concentration required to inhibit by 50% human immunodeficiency virus-2 induced syncytium formation upon coculturing persistently HIV-infected HUT-78 cells with MOLT-4 cells; details: HUT-78, MOLT-4
SMILES,minimum cytotoxic concentration [3] [µM],IC50 [4] [µM],IC50 [6] [µM],IC50 [8] [µM],IC50 [10] [µM],IC50 [12] [µM],IC50 [13] [µM],IC50 [14] [µM],IC50 [15] [µM],IC50 [16] [µM],IC50 [18] [µM],CC50 [19] [µM],IC50 [20] [µM],IC50 [21] [µM],IC50 [22] [µM],IC50 [23] [µM],IC50 [25] [µM],IC50 [26] [µM],IC50 [27] [µM],IC50 [28] [µM],further results
O=C(O)CC(SCCCOC[C@H]1O[C@@H](OCCCSC(CC(=O)O)C(=O)O)[C@H](OCCCSC(CC(=O)O)C(=O)O)[C@@H](OCCCSC(CC(=O)O)C(=O)O)[C@@H]1OCCCSC(CC(=O)O)C(=O)O)C(=O)O (stereo partly specified),> 296,> 296,> 296,> 296,> 296,> 185,> 37,> 37,> 37,> 148,> 148,> 185,> 185,> 148,> 148,> 37,> 37,> 148,> 148,> 148,"CC50 [1]: > 74 µM; IC50 [2]: > 74 µM; IC50 [5]: > 296 µM; IC50 [7]: > 296 µM; IC50 [9]: > 296 µM; IC50 ([11]; Orthopoxvirus vaccinia, E6SM): > 296 µM; IC50 [17]: > 148 µM; IC50 [24]: > 148 µM; IC50 [29]: 85.9 µM; IC50 [30]: > 296 µM"
O=S(=O)(O)CCSCCCOC[C@H]1O[C@@H](OCCCSCCS(=O)(=O)O)[C@H](OCCCSCCS(=O)(=O)O)[C@@H](OCCCSCCS(=O)(=O)O)[C@@H]1OCCCSCCS(=O)(=O)O,> 333,> 333,> 333,> 333,> 333,> 208,> 42,> 42,> 333,> 167,> 167,> 208,> 208,> 167,> 167,> 42,> 42,> 167,> 167,> 167,CC50 [1]: > 83.3 µM; IC50 [2]: > 83.3 µM; IC50 [5]: > 333 µM; IC50 [7]: > 333 µM; IC50 [9]: > 333 µM; IC50 ([11]; e6sm): > 167 µM; IC50 [31]: > 167 µM; IC50 [17]: > 167 µM; IC50 [24]: > 167 µM; IC50 [30]: > 42 µM; IC50 [32]: > 208 µM
O=C(O)CC(SCCCOC[C@H]1O[C@@H](O[C@H]2[C@H](OCCCSC(CC(=O)O)C(=O)O)[C@@H](OCCCSC(CC(=O)O)C(=O)O)C(OCCCSC(CC(=O)O)C(=O)O)O[C@@H]2COCCCSC(CC(=O)O)C(=O)O)[C@H](OCCCSC(CC(=O)O)C(=O)O)[C@@H](OCCCSC(CC(=O)O)C(=O)O)[C@@H]1OCCCSC(CC(=O)O)C(=O)O)C(=O)O (stereo partly specified),> 181,45,> 181,> 181,> 45,1.8,> 22,1.4,0.4,> 181,> 181,> 56.4,4.17,> 181,> 181,> 22,> 22,> 181,> 181,> 181,"IC50 ([11]; Orthopoxvirus vaccinia, E6SM): > 181 µM; IC50 [31]: > 181 µM; IC50 [29]: 0.04 µM; IC50 [32]: 54.2 µM"
O=C(O)CCSCCCOC[C@H]1O[C@@H](OCCCSCCC(=O)O)[C@H](OCCCSCCC(=O)O)[C@@H](OCCCSCCC(=O)O)[C@@H]1OCCCSCCC(=O)O,,,,,,,,,,,,,,,,,,,,,CC50 [1]: > 98 µM; IC50 [2]: > 98 µM
O=C(O)CC(SCCCOC[C@H]1O[C@@H](O[C@H]2[C@H](OCCCSC(CC(=O)O)C(=O)O)[C@@H](OCCCSC(CC(=O)O)C(=O)O)[C@@H](OCCCSC(CC(=O)O)C(=O)O)O[C@@H]2COCCCSC(CC(=O)O)C(=O)O)[C@H](OCCCSC(CC(=O)O)C(=O)O)[C@@H](OCCCSC(CC(=O)O)C(=O)O)[C@@H]1OCCCSC(CC(=O)O)C(=O)O)C(=O)O (stereo partly specified),> 181,68,136,> 181,136,3.61,> 22,6.3,3.6,> 181,> 181,> 56.4,4.47,> 181,> 181,> 22,> 22,> 181,> 181,> 181,"IC50 ([11]; Orthopoxvirus vaccinia, E6SM): > 181 µM; IC50 [31]: > 181 µM; IC50 [29]: 0.37 µM; IC50 [32]: 54.2 µM"

# Source: ChEMBL document CHEMBL1130336, “Polyanion inhibitors of human immunodeficiency virus and other viruses. 6. Micelle-like anti-HIV polyanionic compounds based on a carbohydrate core” (J Med Chem, 1997)
